Drawing on ChEMBL document CHEMBL3797186, “Single Residue Substitutions That Confer Voltage-Gated Sodium Ion Channel Subtype Selectivity in the NaV1.7 Inhibitory Peptide GpTx-1” (J Med Chem, 2016), this text covers IC50 for 6 compounds.

SMILES strings stand for the structures. Positions of bridges follow the written chain, without caps; N, C: chain ends. Non-standard residues stand in square brackets, D forms with d. Residues, ends and D or L forms follow the SMILES beside them. 1Nal = N[C@@H](Cc1cccc2ccccc12)C(=O)O Some results are limits rather than exact numbers.

Assay [1] addresses Sodium channel protein type 9 subunit alpha (Homo sapiens, UniProt Q15858). As to the kind of experiment: Inhibition of human Nav1.7 expressed in HEK293 cells assessed as inward peak current by ion-works quattro patch clamp electrophysiology method. The format is cell-based. A general note: In patch-clamp work, channel activity is measured electrically.
Assay [2] addresses Sodium channel protein type 5 subunit alpha (Homo sapiens, UniProt Q14524). As to the kind of experiment: Inhibition of human Nav1.5 expressed in HEK293 cells assessed as inward peak current by ion-works quattro patch clamp electrophysiology method. In kind it is cell-based. In a few lines:
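Stable HEK293 line expressing human NaV1.5, recorded by population patch clamp on the IonWorks Quattro.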

As usually defined, the IC50 is the concentration at which inhibition is half-maximal.

Chain of Sodium channel protein type 5 subunit alpha (Q14524 whole entry): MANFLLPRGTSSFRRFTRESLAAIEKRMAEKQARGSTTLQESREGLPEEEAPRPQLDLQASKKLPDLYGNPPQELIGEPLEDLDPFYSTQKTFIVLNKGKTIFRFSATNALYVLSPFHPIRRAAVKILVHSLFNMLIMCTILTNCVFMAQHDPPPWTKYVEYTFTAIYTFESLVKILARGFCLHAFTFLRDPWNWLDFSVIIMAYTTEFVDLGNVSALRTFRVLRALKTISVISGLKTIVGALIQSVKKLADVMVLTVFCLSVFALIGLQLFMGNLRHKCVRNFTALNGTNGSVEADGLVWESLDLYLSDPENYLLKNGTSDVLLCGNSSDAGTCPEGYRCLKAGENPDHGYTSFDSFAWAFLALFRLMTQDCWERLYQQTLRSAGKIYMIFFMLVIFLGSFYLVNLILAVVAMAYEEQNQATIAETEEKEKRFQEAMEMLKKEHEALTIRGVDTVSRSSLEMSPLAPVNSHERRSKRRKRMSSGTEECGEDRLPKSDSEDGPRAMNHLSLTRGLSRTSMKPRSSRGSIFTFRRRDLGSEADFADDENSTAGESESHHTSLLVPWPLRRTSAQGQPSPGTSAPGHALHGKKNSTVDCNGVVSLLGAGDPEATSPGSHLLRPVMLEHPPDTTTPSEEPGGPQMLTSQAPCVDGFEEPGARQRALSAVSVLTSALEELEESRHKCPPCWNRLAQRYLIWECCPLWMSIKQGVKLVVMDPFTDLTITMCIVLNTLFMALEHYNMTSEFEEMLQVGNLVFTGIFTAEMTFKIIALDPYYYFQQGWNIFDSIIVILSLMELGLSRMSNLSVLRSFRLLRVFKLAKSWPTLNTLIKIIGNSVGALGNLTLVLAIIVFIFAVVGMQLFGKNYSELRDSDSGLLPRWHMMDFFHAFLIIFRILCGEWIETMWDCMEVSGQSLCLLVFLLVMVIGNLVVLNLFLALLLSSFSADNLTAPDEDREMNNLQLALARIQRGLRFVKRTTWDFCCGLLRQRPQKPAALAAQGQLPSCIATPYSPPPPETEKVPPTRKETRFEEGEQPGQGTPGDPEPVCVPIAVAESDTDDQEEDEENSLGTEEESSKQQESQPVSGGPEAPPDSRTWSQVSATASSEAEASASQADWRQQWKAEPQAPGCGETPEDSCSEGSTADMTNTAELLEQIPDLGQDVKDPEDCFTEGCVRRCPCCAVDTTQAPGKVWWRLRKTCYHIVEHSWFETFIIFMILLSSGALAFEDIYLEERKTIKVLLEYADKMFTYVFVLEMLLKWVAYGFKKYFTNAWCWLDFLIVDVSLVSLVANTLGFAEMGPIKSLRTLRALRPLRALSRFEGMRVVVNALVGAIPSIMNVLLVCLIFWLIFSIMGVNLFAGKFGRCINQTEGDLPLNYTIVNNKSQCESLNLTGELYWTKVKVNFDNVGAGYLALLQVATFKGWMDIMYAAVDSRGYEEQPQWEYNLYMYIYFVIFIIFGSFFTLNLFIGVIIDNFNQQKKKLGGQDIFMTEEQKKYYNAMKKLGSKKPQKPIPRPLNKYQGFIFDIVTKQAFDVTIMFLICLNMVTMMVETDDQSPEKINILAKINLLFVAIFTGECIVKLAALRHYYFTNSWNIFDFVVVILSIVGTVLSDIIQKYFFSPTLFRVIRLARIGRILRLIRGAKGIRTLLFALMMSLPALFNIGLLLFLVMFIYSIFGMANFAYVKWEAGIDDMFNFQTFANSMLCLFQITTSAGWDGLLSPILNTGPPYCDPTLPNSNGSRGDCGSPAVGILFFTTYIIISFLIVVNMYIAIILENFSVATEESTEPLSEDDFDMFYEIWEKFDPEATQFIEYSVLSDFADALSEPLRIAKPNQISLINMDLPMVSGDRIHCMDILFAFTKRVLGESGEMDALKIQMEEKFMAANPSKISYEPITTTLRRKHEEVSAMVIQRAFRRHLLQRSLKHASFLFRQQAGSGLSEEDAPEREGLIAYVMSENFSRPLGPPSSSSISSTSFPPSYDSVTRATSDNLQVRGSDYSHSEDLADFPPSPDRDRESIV
Chain of Sodium channel protein type 9 subunit alpha (Q15858 whole entry): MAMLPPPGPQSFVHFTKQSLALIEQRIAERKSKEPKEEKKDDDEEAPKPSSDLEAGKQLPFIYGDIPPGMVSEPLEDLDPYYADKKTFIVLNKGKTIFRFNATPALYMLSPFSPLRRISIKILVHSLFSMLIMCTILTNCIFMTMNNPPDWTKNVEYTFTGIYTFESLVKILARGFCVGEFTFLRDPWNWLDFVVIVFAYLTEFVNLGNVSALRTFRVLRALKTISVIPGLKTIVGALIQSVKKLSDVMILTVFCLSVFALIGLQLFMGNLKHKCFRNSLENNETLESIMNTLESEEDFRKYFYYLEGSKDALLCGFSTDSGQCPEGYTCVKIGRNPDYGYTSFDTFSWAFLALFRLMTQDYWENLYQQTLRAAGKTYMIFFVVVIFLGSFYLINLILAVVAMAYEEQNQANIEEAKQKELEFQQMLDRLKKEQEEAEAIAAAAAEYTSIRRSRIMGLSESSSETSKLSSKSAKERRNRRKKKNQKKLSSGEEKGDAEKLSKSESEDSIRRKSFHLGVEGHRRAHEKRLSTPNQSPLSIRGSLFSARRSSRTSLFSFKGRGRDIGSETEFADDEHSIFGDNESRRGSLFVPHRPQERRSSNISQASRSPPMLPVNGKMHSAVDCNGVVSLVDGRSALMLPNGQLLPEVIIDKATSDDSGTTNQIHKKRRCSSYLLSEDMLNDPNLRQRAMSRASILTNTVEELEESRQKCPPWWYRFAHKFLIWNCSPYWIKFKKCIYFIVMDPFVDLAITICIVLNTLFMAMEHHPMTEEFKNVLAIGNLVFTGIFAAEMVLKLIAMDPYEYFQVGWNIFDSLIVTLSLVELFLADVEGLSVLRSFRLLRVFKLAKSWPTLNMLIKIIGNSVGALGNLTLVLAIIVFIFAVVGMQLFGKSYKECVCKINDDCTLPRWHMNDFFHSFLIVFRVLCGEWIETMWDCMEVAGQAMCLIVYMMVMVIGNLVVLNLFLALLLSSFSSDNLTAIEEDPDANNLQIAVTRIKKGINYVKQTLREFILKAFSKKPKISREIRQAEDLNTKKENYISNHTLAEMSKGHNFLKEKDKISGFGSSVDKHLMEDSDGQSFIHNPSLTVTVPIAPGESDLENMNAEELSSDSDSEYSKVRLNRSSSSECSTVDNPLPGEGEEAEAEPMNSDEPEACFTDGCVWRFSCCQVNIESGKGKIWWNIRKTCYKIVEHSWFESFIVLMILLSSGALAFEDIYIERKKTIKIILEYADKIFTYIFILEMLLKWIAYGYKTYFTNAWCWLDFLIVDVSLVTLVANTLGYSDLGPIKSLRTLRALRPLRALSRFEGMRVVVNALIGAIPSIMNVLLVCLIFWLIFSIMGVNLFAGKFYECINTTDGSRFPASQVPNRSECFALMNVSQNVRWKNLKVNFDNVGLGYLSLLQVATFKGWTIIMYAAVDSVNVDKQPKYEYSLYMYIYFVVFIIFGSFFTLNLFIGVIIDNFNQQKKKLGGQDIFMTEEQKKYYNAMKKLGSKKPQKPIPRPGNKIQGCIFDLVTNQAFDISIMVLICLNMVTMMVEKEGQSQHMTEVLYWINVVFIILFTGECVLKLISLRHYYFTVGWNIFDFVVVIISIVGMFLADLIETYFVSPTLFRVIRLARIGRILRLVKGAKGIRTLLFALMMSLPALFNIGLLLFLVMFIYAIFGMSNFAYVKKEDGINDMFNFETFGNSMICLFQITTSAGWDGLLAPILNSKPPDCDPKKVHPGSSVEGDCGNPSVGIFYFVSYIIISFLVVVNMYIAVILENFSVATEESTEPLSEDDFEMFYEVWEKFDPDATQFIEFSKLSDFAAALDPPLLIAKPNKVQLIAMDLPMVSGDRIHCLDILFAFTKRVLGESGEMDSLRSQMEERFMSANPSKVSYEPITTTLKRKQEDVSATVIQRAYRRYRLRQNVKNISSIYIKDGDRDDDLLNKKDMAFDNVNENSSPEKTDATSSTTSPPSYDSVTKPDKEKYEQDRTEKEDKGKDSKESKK

With `CC[C@@H](C)[C@H]1NC(=O)[C@H]2CSSC[C@@H]3NC(=O)[C@@H](C(C)C)NC(=O)[C@H](CC(C)C)NC(=O)[C@@H](CC(N)=O)NC(=O)[C@@H]4CCCN4C(=O)[C@H](CCCNC(=N)N)NC(=O)[C@H](CSSC[C@H](NC(=O)[C@@H](CC(=O)O)NC(=O)[C@@H](C)N)C(=O)N[C@@H](CC(C)C)C(=O)NCC(=O)N[C@@H](Cc4ccccc4)C(=O)N[C@H](CCSC)C(=O)N[C@@H](CCCNC(=N)N)C(=O)N[C@@H](CCCCN)C(=O)N2)NC(=O)[C@@H](CSSC[C@@H](C(=O)N[C@@H](CCCCN)C(=O)N[C@@H](Cc2ccc(O)cc2)C(=O)N[C@H](C(=O)N[C@@H](Cc2ccccc2)C(N)=O)C(C)C)NC(=O)[C@@H](Cc2c[nH]c4ccccc24)NC(=O)[C@H](CCCCN)NC(=O)[C@H](Cc2cnc[nH]2)NC(=O)[C@@H]([C@H](C)O)NC(=O)[C@@H](CCCNC(=N)N)NC(=O)[C@H](CO)NC3=O)NC(=O)[C@@H](CCCCN)NC(=O)[C@H](CC(=O)O)NC(=O)[C@@H](CC(N)=O)NC(=O)[C@H](CC(=O)O)NC(=O)[C@@H]2CCCN2C1=O`, the IC50 in assay [1] was 370 nM; in assay [2] it was above 5000 nM.

In the case of `CC[C@H](C)[C@@H]1NC(=O)[C@@H]2CSSC[C@@H]3NC(=O)[C@H](C(C)C)NC(=O)[C@H](CC(C)C)NC(=O)[C@H](CCCCN)NC(=O)[C@@H]4CCCN4C(=O)[C@H](CCCNC(=N)N)NC(=O)[C@H](CSSC[C@H](NC(=O)[C@@H](N)CC(=O)O)C(=O)N[C@@H](CC(C)C)C(=O)NCC(=O)N[C@@H](Cc4ccccc4)C(=O)N[C@@H](CCSC)C(=O)N[C@@H](CCCNC(=N)N)C(=O)N[C@@H](CCCCN)C(=O)N2)NC(=O)[C@H](CSSC[C@@H](C(=O)N[C@@H](CCCCN)C(=O)N[C@@H](Cc2ccc(O)cc2)C(=O)N[C@H](C(=O)N[C@@H](Cc2ccccc2)C(N)=O)C(C)C)NC(=O)[C@H](Cc2c[nH]c4ccccc24)NC(=O)[C@H](CCCCN)NC(=O)[C@H](Cc2cnc[nH]2)NC(=O)[C@H]([C@@H](C)O)NC(=O)[C@H](CCCNC(=N)N)NC(=O)[C@H](CO)NC3=O)NC(=O)[C@H](CCCCN)NC(=O)[C@H](CC(=O)O)NC(=O)[C@H](CC(N)=O)NC(=O)[C@H](CC(=O)O)NC(=O)[C@@H]2CCCN2C1=O` (H-DCLGFMRKCIPDNDKCCRPKLVCSRTHKWCKYVF-NH2; disulfide 2-17, 9-23, 16-30), the IC50 in assay [1] is 630 nM; in assay [2] it was above 5000 nM.

In the case of `CC[C@H](C)[C@@H]1NC(=O)[C@@H]2CSSC[C@@H]3NC(=O)[C@H](C(C)C)NC(=O)[C@H](CC(C)C)NC(=O)[C@H](CC(N)=O)NC(=O)[C@@H]4CCCN4C(=O)[C@H](CCCNC(=N)N)NC(=O)[C@H](CSSC[C@H](NC(=O)[C@@H](N)CC(=O)O)C(=O)N[C@@H](CC(C)C)C(=O)NCC(=O)N[C@@H](Cc4ccccc4)C(=O)N[C@@H](CCSC)C(=O)N[C@@H](CCCNC(=N)N)C(=O)N[C@@H](CCCCN)C(=O)N2)NC(=O)[C@H](CSSC[C@@H](C(=O)N[C@@H](CCCCN)C(=O)N[C@@H](Cc2ccc(O)cc2)C(=O)N[C@H](C(=O)N[C@@H](Cc2ccccc2)C(N)=O)C(C)C)NC(=O)[C@H](Cc2c[nH]c4ccccc24)NC(=O)[C@H](CCCCN)NC(=O)[C@H](Cc2cnc[nH]2)NC(=O)[C@H]([C@@H](C)O)NC(=O)[C@H](CCCNC(=N)N)NC(=O)[C@H](CO)NC3=O)NC(=O)[C@H](CCCCN)NC(=O)[C@H](CC(=O)O)NC(=O)[C@H](Cc2c[nH]c3ccccc23)NC(=O)[C@H](CC(=O)O)NC(=O)[C@@H]2CCCN2C1=O` (H-DCLGFMRKCIPDWDKCCRPNLVCSRTHKWCKYVF-NH2; disulfide 2-17, 9-23, 16-30), the IC50 in assay [1] was 80 nM; in assay [2] it was above 5000 nM.

For the compound `CC[C@H](C)[C@@H]1NC(=O)[C@@H]2CSSC[C@@H]3NC(=O)[C@H](C(C)C)NC(=O)[C@H](CC(C)C)NC(=O)[C@H](CC(N)=O)NC(=O)[C@@H]4CCCN4C(=O)[C@H](CCCNC(=N)N)NC(=O)[C@H](CSSC[C@H](NC(=O)[C@@H](N)CC(=O)O)C(=O)N[C@@H](CC(C)C)C(=O)NCC(=O)N[C@@H](Cc4ccccc4)C(=O)N[C@@H](CCSC)C(=O)N[C@@H](CCCNC(=N)N)C(=O)N[C@@H](CCCCN)C(=O)N2)NC(=O)[C@H](CSSC[C@@H](C(=O)N[C@@H](CCCCN)C(=O)N[C@@H](Cc2ccc(O)cc2)C(=O)N[C@H](C(=O)N[C@@H](Cc2ccccc2)C(N)=O)C(C)C)NC(=O)[C@H](Cc2c[nH]c4ccccc24)NC(=O)[C@H](CCCCN)NC(=O)[C@H](Cc2cnc[nH]2)NC(=O)[C@H]([C@@H](C)O)NC(=O)[C@H](CCCNC(=N)N)NC(=O)[C@H](CO)NC3=O)NC(=O)[C@H](CCCCN)NC(=O)[C@H](CC(=O)O)NC(=O)[C@H](CC(N)=O)NC(=O)[C@H](CC(=O)O)NC(=O)[C@H](Cc2c[nH]c3ccccc23)NC1=O` (H-DCLGFMRKCIWDNDKCCRPNLVCSRTHKWCKYVF-NH2; disulfide 2-17, 9-23, 16-30), the IC50 in assay [1] was 80 nM; in assay [2], above 5000 nM.

`CSCC[C@@H]1NC(=O)[C@H](Cc2ccccc2)NC(=O)CNC(=O)[C@H](CC(C)C)NC(=O)[C@@H](NC(=O)[C@@H](N)CC(=O)O)CSSC[C@@H]2NC(=O)[C@@H]3CSSC[C@@H](C(=O)N[C@@H](CCCCN)C(=O)N[C@@H](Cc4ccc(O)cc4)C(=O)N[C@H](C(=O)N[C@@H](Cc4ccccc4)C(N)=O)C(C)C)NC(=O)[C@H](Cc4c[nH]c5ccccc45)NC(=O)[C@H](CCCCN)NC(=O)[C@H](Cc4cnc[nH]4)NC(=O)[C@H]([C@@H](C)O)NC(=O)[C@H](CCCNC(=N)N)NC(=O)[C@H](CO)NC(=O)[C@H](CSSC[C@H](NC(=O)[C@H](CCCCN)NC(=O)[C@H](CCCNC(=N)N)NC1=O)C(=O)N[C@@H](Cc1cc4ccccc4[nH]1)C(=O)N1CCC[C@H]1C(=O)N[C@@H](CC(=O)O)C(=O)N[C@@H](CC(N)=O)C(=O)N[C@@H](CC(=O)O)C(=O)N[C@@H](CCCCN)C(=O)N3)NC(=O)[C@H](C(C)C)NC(=O)[C@H](CC(C)C)NC(=O)[C@H](CC(N)=O)NC(=O)[C@@H]1CCCN1C(=O)[C@H](CCCNC(=N)N)NC2=O`: the IC50 in assay [1] is 130 nM; in assay [2], above 5000 nM.

For `CC[C@H](C)[C@@H]1NC(=O)[C@@H]2CSSC[C@@H]3NC(=O)[C@H](C(C)C)NC(=O)[C@H](CC(C)C)NC(=O)[C@H](CC(N)=O)NC(=O)[C@@H]4CCCN4C(=O)[C@H](CCCNC(=N)N)NC(=O)[C@H](CSSC[C@H](NC(=O)[C@@H](N)CC(=O)O)C(=O)N[C@@H](CC(C)C)C(=O)NCC(=O)N[C@@H](Cc4ccccc4)C(=O)N[C@@H](CCSC)C(=O)N[C@@H](CCCNC(=N)N)C(=O)N[C@@H](CCCCN)C(=O)N2)NC(=O)[C@H](CSSC[C@@H](C(=O)N[C@@H](CCCCN)C(=O)N[C@@H](Cc2ccc(O)cc2)C(=O)N[C@H](C(=O)N[C@@H](Cc2ccccc2)C(N)=O)C(C)C)NC(=O)[C@H](Cc2c[nH]c4ccccc24)NC(=O)[C@H](CCCCN)NC(=O)[C@H](Cc2cccc4ccccc24)NC(=O)[C@H]([C@@H](C)O)NC(=O)[C@H](CCCNC(=N)N)NC(=O)[C@H](CO)NC3=O)NC(=O)[C@H](CCCCN)NC(=O)[C@H](CC(=O)O)NC(=O)[C@H](CC(N)=O)NC(=O)[C@H](CC(=O)O)NC(=O)[C@@H]2CCCN2C1=O` (H-DCLGFMRKCIPDNDKCCRPNLVCSRT[1Nal]KWCKYVF-NH2; disulfide 2-17, 9-23, 16-30), the IC50 in assay [1] worked out at 250 nM; in assay [2], 900 nM.
